ChEMBL document CHEMBL1944603, “An efficient synthesis of highly functionalized novel chromeno[4,3-b]pyrroles and indolizino[6,7-b]indoles as potent antimicrobial and antioxidant agents” (2012)
In brackets after ≈: the same amount, converted by molar mass.

Columns and labels:
Assay type in all cases: functional
[1] = test system: Radical scavenging activity; test: Antioxidant activity assessed as DPPH free radical scavenging activity at 50 ug by spectrophotometer
Outline: (§1)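 DPPH radical scavenging measured spectrophotometrically by Blois's method at 50, 500 and 1000 µg. Absorbance read at 517 nm. Percent scavenging is the absorbance decrease at 517 nm relative to the absorbance of DPPH solution without test compound. L-ascorbic acid as standard.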

[2] = test system: Bacillus subtilis; test: Antimicrobial activity against Bacillus subtilis at 25 ug/ml by agar diffusion assay
Outline: (§2)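 Agar diffusion assay in duplicate against the human bacterial pathogens; tetracycline as reference control.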

[3] = test system: Bacillus subtilis; test: Antimicrobial activity against Bacillus subtilis at 50 ug/ml by agar diffusion assay; outline: as §2
[4] = test system: Bacillus subtilis; test: Antimicrobial activity against Bacillus subtilis at 75 ug/ml by agar diffusion assay; outline: as §2
[5] = test system: Bacillus subtilis; test: Antimicrobial activity against Bacillus subtilis at 100 ug/ml by agar diffusion assay; outline: as §2
[6] = test system: Staphylococcus aureus; test: Antimicrobial activity against Staphylococcus aureus at 25 ug/ml by agar diffusion assay; outline: as §2
[7] = test system: Staphylococcus aureus; test: Antimicrobial activity against Staphylococcus aureus at 50 ug/ml by agar diffusion assay; outline: as §2
[8] = test system: Staphylococcus aureus; test: Antimicrobial activity against Staphylococcus aureus at 75 ug/ml by agar diffusion assay; outline: as §2
[9] = test system: Staphylococcus aureus; test: Antimicrobial activity against Staphylococcus aureus at 100 ug/ml by agar diffusion assay; outline: as §2
[10] = test system: Pseudomonas aeruginosa; test: Antimicrobial activity against Pseudomonas aeruginosa at 25 ug/ml by agar diffusion assay; outline: as §2
[11] = test system: Pseudomonas aeruginosa; test: Antimicrobial activity against Pseudomonas aeruginosa at 50 ug/ml by agar diffusion assay; outline: as §2
[12] = test system: Pseudomonas aeruginosa; test: Antimicrobial activity against Pseudomonas aeruginosa at 75 ug/ml by agar diffusion assay; outline: as §2
[13] = test system: Pseudomonas aeruginosa; test: Antimicrobial activity against Pseudomonas aeruginosa at 100 ug/ml by agar diffusion assay; outline: as §2
[14] = test system: Klebsiella pneumoniae; test: Antimicrobial activity against Klebsiella pneumoniae at 25 ug/ml by agar diffusion assay; outline: as §2
[15] = test system: Klebsiella pneumoniae; test: Antimicrobial activity against Klebsiella pneumoniae at 50 ug/ml by agar diffusion assay; outline: as §2
[16] = test system: Klebsiella pneumoniae; test: Antimicrobial activity against Klebsiella pneumoniae at 75 ug/ml by agar diffusion assay; outline: as §2
[17] = test system: Klebsiella pneumoniae; test: Antimicrobial activity against Klebsiella pneumoniae at 100 ug/ml by agar diffusion assay; outline: as §2
[18] = test system: Fusarium oxysporum; test: Antifungal activity against Fusarium oxysporum
Outline: (§3)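 Agar diffusion assay in duplicate against the plant fungal pathogens; read-out as minimum inhibitory concentration (MIC); carbendazim as reference control.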

[19] = test system: Macrophomina phaseolina; test: Antifungal activity against Macrophomina phaseolina; outline: as §3
[20] = test system: Radical scavenging activity; test: Antioxidant activity assessed as DPPH free radical scavenging activity at 500 ug by spectrophotometer; outline: as §1
[21] = test system: Radical scavenging activity; test: Antioxidant activity assessed as DPPH free radical scavenging activity at 1000 ug by spectrophotometer; outline: as §1

| SMILES | Activity [1] | inhibition zone (IZ) [2] | inhibition zone (IZ) [3] | inhibition zone (IZ) [4] | inhibition zone (IZ) [5] | inhibition zone (IZ) [6] | inhibition zone (IZ) [7] | inhibition zone (IZ) [8] | inhibition zone (IZ) [9] | inhibition zone (IZ) [10] | inhibition zone (IZ) [11] | inhibition zone (IZ) [12] | inhibition zone (IZ) [13] | inhibition zone (IZ) [14] | inhibition zone (IZ) [15] | inhibition zone (IZ) [16] | inhibition zone (IZ) [17] | MIC [18] | MIC [19] | Activity [20] | further results |
| --- | --- | --- | --- | --- | --- | --- | --- | --- | --- | --- | --- | --- | --- | --- | --- | --- | --- | --- | --- | --- | --- |
| COC(=O)[C@]12Cc3c([nH]c4ccccc34)[C@@H](c3ccc(Cl)cc3)N1[C@@H]1c3c(ccc4ccccc34)OC[C@@H]1C2 | 26% | 12 mm | 18 mm | 21 mm | 26 mm | 14 mm | 17 mm | 20 mm | 28 mm | 12 mm | 16 mm | 20 mm | 26 mm | 11 mm | 15 mm | 22 mm | 25 mm | 90 µg/mL (≈ 168 µM) | 105 µg/mL (≈ 196 µM) | 44% | Activity [21]: 75% |
| COC(=O)[C@]12Cc3c([nH]c4ccccc34)[C@@H](c3ccc(OC)cc3)N1[C@@H]1c3c(ccc4ccccc34)OC[C@@H]1C2 | 18% | 9 mm | 12 mm | 17 mm | 20 mm | 9 mm | 11 mm | 18 mm | 20 mm | 10 mm | 12 mm | 16 mm | 19 mm | 9 mm | 11 mm | 18 mm | 20 mm | 100 µg/mL (≈ 188 µM) | 95 µg/mL (≈ 179 µM) | 48% | Activity [21]: 81% |
